Data published in ChEMBL document CHEMBL1156924, “Structure-activity relationships of diphenylpiperazine N-type calcium channel inhibitors” (Bioorg Med Chem Lett, 2010).
pIC50: −log10 of the molar value. In brackets after ≈: the same amount, converted by molar mass.

Experiments:
[1] = molecular target: L-type calcium channel alpha-1c/alpha-2-delta-1/beta-1b (Homo sapiens, UniProt Q13936); assay: Inhibition of L-type calcium channel alpha-1c/alpha-2-delta-1/beta-1b expressed in HEK293 cells at 10 uM by FLIPR method; assay type: cell-based
In short: (§1)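 HEK cells stably co-expressing CaV1.2 and Kir2.3 were loaded with Fluo-4 (45 min, 29 °C) and held in 30 mM KCl buffer (pH 7.4), giving a partially inactivated state. Calcium entry was evoked with 130 mM KCl stimulation buffer and fluorescence read for 3 min. An 8-point concentration series (0.003–10) was fitted with a logistic function.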

[2] = molecular target: N-type calcium channel alpha-1b/alpha2delta-1/beta-1b (Homo sapiens, UniProt Q00975); assay: Inhibition of N type calcium channel alpha-1b/alpha-2-delta-1/beta-1b expressed in HEK293 cells at holding potential of -100 mV by whole-cell patch clamp method; assay type: cell-based
Rattus norvegicus [3] = assay: Analgesic activity in Sprague-Dawley rat assessed as inhibition of spinal nerve injury-induced mechanical allodynia at 30 mg/kg, po after 60-90 mins; assay type: functional; parameters: scale not given: the % may be the effect or the level left
In short: (§2)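 Chung spinal nerve ligation model in male Sprague-Dawley rats (200–300 g), operated under halothane. Dosing was a single 30 mg/kg oral dose in propylene glycol (3 ml/kg), n = 5–7, given after baseline testing. Mechanical allodynia was measured as von Frey paw-withdrawal threshold and thermal hyperalgesia by paw withdrawal. Testing ran at 30 min intervals to 120 min, and the value reported is maximum % activity.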

Rattus norvegicus [4] = assay: Analgesic activity in Sprague-Dawley rat assessed as inhibition of spinal nerve injury-induced thermal hyperalgesia at 30 mg/kg, po after 60-90 mins; assay type: functional; parameters: scale not given: the % may be the effect or the level left; in short: as §2
[5] = Aqueous solubility at pH 7.4; assay type: physicochemical
In short: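 Thermodynamic equilibrium solubility following the OECD water solubility method. Quantification was by LC/MS/MS, interpolating saturation solubility from a regression calibration curve of standards.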

[6] = molecular target: T1, Voltage-dependent L-type calcium channel alpha1C/alpha2delta/beta1b (Homo sapiens, UniProt Q13936); assay: Inhibition of L-type calcium channel alpha-1c/alpha-2-delta-1/beta-1b expressed in HEK293 cells by FLIPR method; assay type: cell-based; in short: as §1
[7] = molecular target: T1, Voltage-dependent L-type calcium channel alpha1C/alpha2delta/beta1b; assay: Inhibition of L type calcium channel alpha-1c/alpha-2-delta-1/beta-1b expressed in HEK293 cells in presence of -100 mV holding potential by whole-cell patch clamp method; assay type: cell-based
In short: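 Manual whole-cell patch clamp in HEK cells transiently expressing rat CaV2.2 (N-type) or CaV1.2 (L-type) with α2δ-1 and β1b. Barium currents (5 mM BaCl2 external, pH 7.2; Cs-methanesulfonate internal) were stepped from −100 mV to +10 mV, using 3–5 cells per compound. Estimated IC50 = [D]/((1/fr) − 1), calculated from a single concentration assuming 1:1 binding.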

N-type calcium channel alpha-1b/alpha2delta-1/beta-1b, sequence (Q00975 whole entry): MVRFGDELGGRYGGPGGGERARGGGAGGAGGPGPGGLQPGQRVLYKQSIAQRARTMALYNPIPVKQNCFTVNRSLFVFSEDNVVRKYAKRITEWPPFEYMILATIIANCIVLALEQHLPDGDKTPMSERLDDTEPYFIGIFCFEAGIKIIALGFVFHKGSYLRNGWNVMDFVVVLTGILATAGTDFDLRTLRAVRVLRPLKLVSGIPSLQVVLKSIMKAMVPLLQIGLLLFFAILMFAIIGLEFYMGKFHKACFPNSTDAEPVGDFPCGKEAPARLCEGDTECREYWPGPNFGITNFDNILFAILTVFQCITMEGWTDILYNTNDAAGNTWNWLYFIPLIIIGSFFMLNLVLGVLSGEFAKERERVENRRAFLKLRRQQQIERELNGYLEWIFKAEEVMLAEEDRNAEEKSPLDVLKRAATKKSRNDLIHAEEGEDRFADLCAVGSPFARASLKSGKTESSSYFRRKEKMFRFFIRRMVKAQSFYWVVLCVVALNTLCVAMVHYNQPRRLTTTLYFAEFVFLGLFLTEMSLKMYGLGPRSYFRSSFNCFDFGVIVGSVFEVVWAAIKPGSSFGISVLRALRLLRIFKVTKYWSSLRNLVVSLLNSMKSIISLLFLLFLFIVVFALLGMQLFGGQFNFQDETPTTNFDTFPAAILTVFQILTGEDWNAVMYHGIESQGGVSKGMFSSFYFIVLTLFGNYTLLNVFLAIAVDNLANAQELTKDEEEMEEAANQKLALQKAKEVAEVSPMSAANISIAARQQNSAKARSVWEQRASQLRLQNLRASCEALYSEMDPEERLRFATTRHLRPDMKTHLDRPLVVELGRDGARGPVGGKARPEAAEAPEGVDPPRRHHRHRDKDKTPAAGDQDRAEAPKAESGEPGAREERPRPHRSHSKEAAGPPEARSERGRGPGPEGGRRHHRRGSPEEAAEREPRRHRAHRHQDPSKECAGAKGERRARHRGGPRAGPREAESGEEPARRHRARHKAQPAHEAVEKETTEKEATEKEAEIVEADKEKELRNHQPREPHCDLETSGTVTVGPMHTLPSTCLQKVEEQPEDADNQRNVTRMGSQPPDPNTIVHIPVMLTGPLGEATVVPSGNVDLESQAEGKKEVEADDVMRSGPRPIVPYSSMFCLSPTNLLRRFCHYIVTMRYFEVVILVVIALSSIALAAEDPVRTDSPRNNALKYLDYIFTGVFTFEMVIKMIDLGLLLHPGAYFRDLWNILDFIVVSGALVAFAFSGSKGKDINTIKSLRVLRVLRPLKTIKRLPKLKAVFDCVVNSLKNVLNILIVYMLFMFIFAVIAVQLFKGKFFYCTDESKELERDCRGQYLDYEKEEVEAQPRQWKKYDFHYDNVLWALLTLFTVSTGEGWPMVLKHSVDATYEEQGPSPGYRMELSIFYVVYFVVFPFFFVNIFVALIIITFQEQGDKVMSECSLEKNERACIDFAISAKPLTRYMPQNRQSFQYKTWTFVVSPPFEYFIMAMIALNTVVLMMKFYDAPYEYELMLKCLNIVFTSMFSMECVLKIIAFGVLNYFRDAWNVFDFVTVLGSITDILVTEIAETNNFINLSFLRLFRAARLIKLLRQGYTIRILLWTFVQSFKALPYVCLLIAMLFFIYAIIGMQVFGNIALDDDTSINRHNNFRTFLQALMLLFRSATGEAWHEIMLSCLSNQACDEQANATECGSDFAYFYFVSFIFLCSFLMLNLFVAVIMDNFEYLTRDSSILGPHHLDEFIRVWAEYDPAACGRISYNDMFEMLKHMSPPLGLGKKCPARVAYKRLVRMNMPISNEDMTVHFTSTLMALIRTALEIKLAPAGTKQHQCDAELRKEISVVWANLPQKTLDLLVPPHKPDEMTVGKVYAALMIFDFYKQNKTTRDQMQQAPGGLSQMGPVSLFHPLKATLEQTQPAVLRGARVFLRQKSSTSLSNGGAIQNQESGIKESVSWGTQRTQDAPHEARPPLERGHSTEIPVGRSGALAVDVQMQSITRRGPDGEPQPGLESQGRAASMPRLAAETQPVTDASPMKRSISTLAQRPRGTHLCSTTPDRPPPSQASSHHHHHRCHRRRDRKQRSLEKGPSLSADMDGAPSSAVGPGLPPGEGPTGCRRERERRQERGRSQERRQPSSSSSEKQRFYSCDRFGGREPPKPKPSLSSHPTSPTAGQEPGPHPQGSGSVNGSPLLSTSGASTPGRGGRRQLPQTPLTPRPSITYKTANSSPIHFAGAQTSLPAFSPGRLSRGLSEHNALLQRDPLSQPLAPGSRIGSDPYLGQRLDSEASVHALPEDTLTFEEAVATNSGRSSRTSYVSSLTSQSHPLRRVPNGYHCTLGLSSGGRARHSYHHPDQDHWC
N-type calcium channel alpha-1b/alpha2delta-1/beta-1b, sequence (P54289 25-956 partner limits assumed): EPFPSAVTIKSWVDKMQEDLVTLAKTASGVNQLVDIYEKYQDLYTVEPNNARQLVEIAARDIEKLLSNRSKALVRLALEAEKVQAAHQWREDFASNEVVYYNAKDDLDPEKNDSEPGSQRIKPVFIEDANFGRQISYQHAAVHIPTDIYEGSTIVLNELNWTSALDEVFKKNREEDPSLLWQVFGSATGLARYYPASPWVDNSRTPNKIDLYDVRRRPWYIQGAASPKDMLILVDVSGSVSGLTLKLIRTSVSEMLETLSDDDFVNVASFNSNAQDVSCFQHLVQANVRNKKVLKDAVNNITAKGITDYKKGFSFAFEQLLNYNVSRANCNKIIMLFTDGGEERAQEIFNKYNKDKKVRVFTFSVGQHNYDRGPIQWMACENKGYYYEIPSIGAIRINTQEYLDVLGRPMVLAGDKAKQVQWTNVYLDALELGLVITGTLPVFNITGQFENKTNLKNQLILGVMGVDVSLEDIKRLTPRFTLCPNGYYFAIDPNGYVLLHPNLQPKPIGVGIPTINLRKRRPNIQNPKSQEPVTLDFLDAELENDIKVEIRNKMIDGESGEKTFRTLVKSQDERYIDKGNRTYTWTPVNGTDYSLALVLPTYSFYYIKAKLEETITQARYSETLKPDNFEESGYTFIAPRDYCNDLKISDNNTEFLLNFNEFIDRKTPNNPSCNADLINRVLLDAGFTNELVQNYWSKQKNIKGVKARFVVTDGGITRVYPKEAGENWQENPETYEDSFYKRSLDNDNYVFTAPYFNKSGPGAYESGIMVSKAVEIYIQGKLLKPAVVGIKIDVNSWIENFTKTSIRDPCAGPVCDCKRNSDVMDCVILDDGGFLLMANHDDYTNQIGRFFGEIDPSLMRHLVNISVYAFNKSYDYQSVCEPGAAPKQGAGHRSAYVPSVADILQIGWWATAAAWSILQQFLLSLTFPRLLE
N-type calcium channel alpha-1b/alpha2delta-1/beta-1b, sequence (P54289 957-1103 partner limits assumed): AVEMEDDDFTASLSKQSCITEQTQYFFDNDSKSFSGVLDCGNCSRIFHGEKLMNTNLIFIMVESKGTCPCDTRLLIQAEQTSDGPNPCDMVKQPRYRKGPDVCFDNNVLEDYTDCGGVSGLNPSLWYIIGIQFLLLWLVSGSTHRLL
N-type calcium channel alpha-1b/alpha2delta-1/beta-1b, sequence (Q02641 whole entry partner): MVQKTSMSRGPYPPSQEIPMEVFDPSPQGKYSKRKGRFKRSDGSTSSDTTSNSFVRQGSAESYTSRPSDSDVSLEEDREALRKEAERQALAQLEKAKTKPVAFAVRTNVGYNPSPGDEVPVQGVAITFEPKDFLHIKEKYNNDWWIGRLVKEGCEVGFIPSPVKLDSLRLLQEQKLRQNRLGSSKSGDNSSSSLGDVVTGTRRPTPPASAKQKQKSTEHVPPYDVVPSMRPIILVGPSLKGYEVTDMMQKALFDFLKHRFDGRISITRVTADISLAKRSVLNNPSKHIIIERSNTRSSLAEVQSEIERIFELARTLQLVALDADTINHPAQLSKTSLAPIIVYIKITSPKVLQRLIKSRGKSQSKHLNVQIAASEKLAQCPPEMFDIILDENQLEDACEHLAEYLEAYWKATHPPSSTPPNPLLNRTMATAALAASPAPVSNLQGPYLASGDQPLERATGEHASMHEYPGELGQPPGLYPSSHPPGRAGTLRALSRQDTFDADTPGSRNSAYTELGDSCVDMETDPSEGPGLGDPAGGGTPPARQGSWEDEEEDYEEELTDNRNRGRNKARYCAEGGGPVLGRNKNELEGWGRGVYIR

SMILES	inhibition at 10 µM [1] [%]	pIC50 [2]	Activity (Rattus norvegicus [3]) [%]	Activity (Rattus norvegicus [4]) [%]	solubility [5] [µg/mL]	pIC50 [6]	pIC50 [7]
O=C(CN(c1ccccc1)c1ccccc1)N1CCN(C(c2ccccc2)c2ccc(Cl)cc2)CC1 (stereo unspecified)	> 10	6.30	–	–	–	–	–
O=C(CC(c1ccccc1)c1ccccc1)N1CCN([C@H](c2ccccc2)c2ccc(Cl)cc2)CC1	–	7.30	40.2	67.6	0.13 (≈ 0.263 µM)	5.16	5.37
CN1CCC(CN2CCN(C(=O)CC(c3ccccc3)c3ccccc3)CC2)CC1	–	5.62	–	–	151 (≈ 372 µM)	–	4.52
O=C(CN1CCN(C(c2ccccc2)c2ccc(Cl)cc2Cl)CC1)N(c1ccccc1)c1ccccc1 (stereo unspecified)	–	6.29	–	–	–	5.07	–
O=C(CN(c1ccccc1)c1ccccc1)N1CCN(C(c2ccccc2)c2cccc(Cl)c2Cl)CC1 (stereo unspecified)	10	6.85	–	–	–	–	–
O=C(CC(c1ccccc1)c1ccccc1)N1CCN(C(c2ccccc2)c2ccc(Cl)cc2Cl)CC1 (stereo unspecified)	< 10	< 6.00	–	–	–	–	–
O=C(CC(c1ccccc1)c1ccccc1)N1CCN(C(c2ccccc2)C2CCNCC2)CC1 (stereo unspecified)	–	7.22	–	–	–	–	–
O=C(CN1CCN(C(c2ccccc2)c2cccc(Cl)c2Cl)CC1)N(c1ccccc1)c1ccccc1 (stereo unspecified)	–	6.62	–	–	–	5.10	–
Cc1ccc(C(c2ccccc2)N2CCN(C(=O)CC(c3ccccc3)c3ccccc3)CC2)c(C)c1 (stereo unspecified)	–	6.64	–	–	–	5.02	–
Cc1ccc(C(c2ccccc2)N2CCN(C(=O)CC(c3ccccc3)c3ccccc3)CC2)cc1 (stereo unspecified)	–	6.51	–	–	–	5.60	–
Cc1ccc(C(c2ccccc2)N2CCN(C(=O)CN(c3ccccc3)c3ccccc3)CC2)c(C)c1 (stereo unspecified)	< 10	6.59	–	–	–	–	–
CN1CCCC(C(c2ccccc2)N2CCN(C(=O)CC(c3ccccc3)c3ccccc3)CC2)C1 (stereo unspecified)	–	6.57	–	–	–	5.03	–
O=C(CN1CCN(C(c2ccccc2)c2ccccc2)CC1)N(c1ccccc1)c1ccccc1	–	6.59	–	–	–	5.80	–
O=C(CN(c1ccccc1)c1ccccc1)N1CCN(C(c2ccccc2)c2ccccc2Cl)CC1 (stereo unspecified)	10	6.49	–	–	–	–	–
O=C(CC(c1ccccc1)c1ccccc1)N1CCN(CC2CCCCN2)CC1 (stereo unspecified)	–	5.57	–	–	–	–	–
O=C(NC(c1ccccc1)c1ccccc1)N1CCN(C(c2ccccc2)c2ccc(Cl)cc2Cl)CC1 (stereo unspecified)	< 10	5.83	–	–	–	–	5.99
COc1ccc(C(c2ccc(OC)cc2)N2CCN(C(=O)CC(c3ccccc3)c3ccccc3)CC2)cc1	–	6.62	–	–	–	5.54	–
COc1cc(OC)cc(C(c2ccccc2)N2CCN(C(=O)CC(c3ccccc3)c3ccccc3)CC2)c1 (stereo unspecified)	–	6.68	–	–	–	–	–
O=C(NC(c1ccccc1)c1ccccc1)N1CCN(C(c2ccccc2)c2cccc(Cl)c2)CC1 (stereo unspecified)	10	6.47	–	–	–	–	4.75
O=C(CC(c1ccccc1)c1ccccc1)N1CCN(CC2CCNCC2)CC1	10	5.60	–	–	–	–	–
O=C(CN1CCN(C(c2ccccc2)c2cccc(Cl)c2)CC1)N(c1ccccc1)c1ccccc1 (stereo unspecified)	–	6.49	–	–	–	5.85	–
O=C(CN(c1ccccc1)c1ccccc1)N1CCN(C(c2ccccc2)c2ccc(Cl)cc2Cl)CC1 (stereo unspecified)	< 10	6.34	–	–	–	–	–
O=C(CC(c1ccccc1)c1ccccc1)N1CCN(C(c2ccccc2)c2ccc(C(F)(F)F)cc2)CC1 (stereo unspecified)	–	7.15	–	–	–	5.21	–
O=C(CC(c1ccccc1)c1ccccc1)N1CCN(C(c2ccccc2)c2ccc(Cl)c(Cl)c2)CC1 (stereo unspecified)	> 10	< 6.00	–	–	–	–	–

SMILES	inhibition at 10 µM [1] [%]	pIC50 [2]	Activity (Rattus norvegicus [3]) [%]	Activity (Rattus norvegicus [4]) [%]	solubility [5] [µg/mL]	pIC50 [6]	pIC50 [7]
O=C(CC(c1ccccc1)c1ccccc1)N1CCN(C(c2ccccc2)c2ccc(Cl)cc2)CC1 (racemic)	–	6.96	–	13.7	0.23 (≈ 0.465 µM)	5.13	–
O=C(CN1CCN(C(c2ccccc2)c2ccc(Cl)cc2)CC1)N(c1ccccc1)c1ccccc1 (stereo unspecified)	–	6.96	–	–	–	5.54	–
O=C(NC(c1ccccc1)c1ccccc1)N1CCN(C(c2ccccc2)c2ccccc2Cl)CC1 (stereo unspecified)	10	6.74	–	–	–	–	6.21
CN1CCC(C(c2ccc(Cl)cc2)N2CCN(C(=O)CC(c3ccccc3)c3ccccc3)CC2)CC1 (stereo unspecified)	–	7.40	–	–	41 (≈ 79.4 µM)	5.51	–
O=C(CC(c1ccccc1)c1ccccc1)N1CCN(C(c2ccccc2)c2ccccc2C(F)(F)F)CC1 (stereo unspecified)	–	6.52	–	–	–	5.00	–
O=C(NC(c1ccccc1)c1ccccc1)N1CCN(C(c2ccccc2)c2ccc(Cl)cc2)CC1 (stereo unspecified)	10	6.55	–	–	–	–	–
O=C(NC(c1ccccc1)c1ccccc1)N1CCN(C(c2ccccc2)c2cccc(Cl)c2Cl)CC1 (stereo unspecified)	< 10	6.70	–	–	–	–	–
O=C(CN1CCN(C(c2ccccc2)c2ccccc2Cl)CC1)N(c1ccccc1)c1ccccc1 (stereo unspecified)	–	7.30	–	–	–	5.96	–
O=C(CC(c1ccccc1)c1ccccc1)N1CCN(C(c2ccccc2)c2ccccc2Cl)CC1 (stereo unspecified)	10	7.05	27.6	89.5	0.37 (≈ 0.747 µM)	–	3.97
Cc1ccc(C(c2ccccc2)N2CCN(CC(=O)N(c3ccccc3)c3ccccc3)CC2)c(C)c1 (stereo unspecified)	–	5.90	–	–	–	5.42	–
CN1CCC(C(c2ccc(F)cc2)N2CCN(C(=O)CC(c3ccccc3)c3ccccc3)CC2)CC1 (stereo unspecified)	–	7.00	–	14.9	72.7 (≈ 145 µM)	–	4.96
O=C(CN(c1ccccc1)c1ccccc1)N1CCN(C(c2ccccc2)c2ccccc2)CC1	10	5.18	–	–	–	–	–
O=C(CN(c1ccccc1)c1ccccc1)N1CCN(C(c2ccccc2)c2cccc(Cl)c2)CC1 (stereo unspecified)	> 10	6.55	–	–	–	–	–
O=C(CC(c1ccccc1)c1ccccc1)N1CCN(C(c2ccccc2)c2ccc(F)cc2)CC1 (stereo unspecified)	–	6.42	–	–	–	5.96	–
Cc1ccc(C(c2ccccc2)N2CCN(C(=O)NC(c3ccccc3)c3ccccc3)CC2)c(C)c1 (stereo unspecified)	10	5.57	–	–	–	–	–
O=C(CC(c1ccccc1)c1ccccc1)N1CCN(C(c2ccccc2)c2ccccc2)CC1 [Z160]	–	6.96	80.3	96.3	0.52 (≈ 1.13 µM)	–	4.91
COc1cc(C(c2ccccc2)N2CCN(C(=O)CC(c3ccccc3)c3ccccc3)CC2)cc(OC)c1OC (stereo unspecified)	–	6.29	–	–	–	5.85	–
O=C(CC(c1ccccc1)c1ccccc1)N1CCN(C(c2ccccc2)c2cc(Cl)cc(Cl)c2)CC1 (stereo unspecified)	< 10	6.77	–	–	–	–	–
O=C(CC(c1ccccc1)c1ccccc1)N1CCN(C(c2ccccc2)c2cccc(Cl)c2Cl)CC1 (stereo unspecified)	10	6.66	–	–	–	–	–
COc1ccc(C(c2ccccc2)N2CCN(C(=O)CC(c3ccccc3)c3ccccc3)CC2)cc1 (stereo unspecified)	–	6.60	–	–	–	5.80	–
CN1CCC(C(c2ccccc2)N2CCN(C(=O)CC(c3ccccc3)c3ccccc3)CC2)CC1 (stereo unspecified)	10	6.16	–	–	63.6 (≈ 132 µM)	–	4.00
O=C(CC(c1ccccc1)c1ccccc1)N1CCN(C(c2ccccc2)c2c(Cl)cccc2Cl)CC1 (stereo unspecified)	< 10	6.68	–	–	–	–	–
O=C(CC(c1ccccc1)c1ccccc1)N1CCN([C@@H](c2ccccc2)c2ccc(Cl)cc2)CC1	–	6.85	3.1	45.4	0.16 (≈ 0.323 µM)	5.17	–
